# Shown are actives, neighbours in structure and some others; about 0.55% of the full set was active somewhere.
# OXTR potentiator = potentiates the human oxytocin receptor response; activation, % at 3 µM; hit rate 0.061% among 320,000; P30559; CHO-OTR cells, Fluo-8 calcium fluorescence, potentiator mode; 0% = oxytocin EC15, 100% = EC100;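 active = activation above that plate's cutoff, the mean activation of tested compounds plus 3 SD, cut at about 6.6% in these data, passing the limit was not always enough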;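 note: 100% uses oxytocin at 75 nM as the full agonist control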
# Target sequence (P30559 whole entry, looked up): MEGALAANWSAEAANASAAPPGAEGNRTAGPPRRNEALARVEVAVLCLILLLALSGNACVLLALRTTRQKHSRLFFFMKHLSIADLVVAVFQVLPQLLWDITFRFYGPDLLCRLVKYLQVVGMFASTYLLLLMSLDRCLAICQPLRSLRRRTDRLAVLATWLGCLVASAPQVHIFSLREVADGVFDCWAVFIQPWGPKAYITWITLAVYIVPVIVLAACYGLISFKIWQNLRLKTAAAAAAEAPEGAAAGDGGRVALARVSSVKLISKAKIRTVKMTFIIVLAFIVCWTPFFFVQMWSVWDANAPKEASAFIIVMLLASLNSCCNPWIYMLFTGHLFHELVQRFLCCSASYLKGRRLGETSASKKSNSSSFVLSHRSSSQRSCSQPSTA
#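 Assay system: CHO cell line stably expressing human OTR. Reagent: EC15 oxytocin agonist. Dosing: single dose, 3.0 µM nominal final compound concentration. Timing: compound 6 min at room temperature before oxytocin, 100 s read. Signal: kinetic Fluo-8 calcium fluorescence. Controls: oxytocin EC15 low and EC100 high.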
# V1R ag counter = counter-screen for oxytocin receptor agonists: human V1a receptor agonists. AID 2797. CHO-V1R cells, Fluo-8 calcium fluorescence, agonist mode; 0% DMSO, 100% 3 nM vasopressin. hit rate 0.25% among 320,000. activation, % at 3 µM. P37288;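 active = activation above the mean activation of all tested compounds plus 3 SD, per screening run, cut at about 20% in these data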;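 note: signal is peak over basal fluorescence ratio across a 100 second FLIPR read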
# TRPML3 ag = activates the human TRPML3 channel; Q8TDD5; HEK293 TRPML3-YFP, Fluo-8 calcium fluorescence; 100% = the carbachol control signal; activation, % at 3 µM; hit rate 0.29% among 220,000; AID 1448;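 active = activation above its plate's cutoff, the mean activation of the plate's test wells plus 3 SD, cut at about 12% in these data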;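 note: 0% = DMSO only wells and 100% = carbachol wells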
#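 Test system: TRPML3-YFP stable HEK293 cells. Doses: single point at 3 µM. Incubation: dye loading 1 h 37 °C then 30 min ambient, 125 s read. Signal: Fluo-8 calcium dye fluorescence, ex 470-495, em 515-575 nm. Measure: percent activation from peak-to-basal fluorescence ratio, scaled between DMSO and carbachol.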
# OXTR agonist = human OXTR agonism | hit rate 0.32% among 320,000 | activation, % at 3 µM | P30559 | CHO-OTR cells, Fluo-8 calcium fluorescence; normalized: DMSO 0%, oxytocin 100%;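 active = activation above the mean of all tested compounds plus 3 SD, cutoff set per screening run, cut at about 20% in these data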;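 note: peak over basal fluorescence ratio from a 100 s FLIPR kinetic read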
# TRPN1 ag = agonists of zebrafish TRPN1 channel; HEK293 zebrafish TRPN1-YFP, Fluo-8 calcium fluorescence; 100% = response to 87 µM carbachol; activation, % at 3 µM; hit rate 0.18% among 220,000; AID 1424;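 active = activation above its plate's cutoff, the mean activation of test wells on that plate plus 3 SD, cut at about 19% in these data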;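 note: 0% = DMSO alone and 100% = 87 µM carbachol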
#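 Material: zebrafish TRPN1-YFP in HEK293 cells; Doses: single test compound dose, 3 µM nominal, 0.3% DMSO; Timing: dye loading 1 h at 37 °C, then 30 min room temperature; Technique: intracellular calcium fluorescence with Fluo-8; Benchmarks: high carbachol 87 µM, low DMSO alone.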
# * = called active by the depositor; nt = no result shown; + = active, no number.
SMILES,OXTR potentiator,V1R ag counter,TRPML3 ag,OXTR agonist,TRPN1 ag
COc1cccc(-c2c(C(=O)N/N=C/c3cccs3)nnn2-c2nonc2N)c1,-8.3,28.1*,nt,21.4*,nt
CC1(C(=O)NC(=S)NNC(=O)c2ccncc2)CCCCC1,-15.7,18.7,7.8,9.9,6.7
CS(=O)(=O)c1ccc(-c2csc(-c3cccnc3)n2)cc1,-12.8,3.5,nt,1.2,nt
CCc1ccc(N2CC(C(=O)OCc3nc4ccsc4c(=O)[nH]3)CC2=O)cc1 (configuration not stated),-4.0,-0.1,nt,-0.6,nt
COc1ccccc1N1N=C(c2ccc([N+](=O)[O-])cc2)CC1c1ccccc1 (configuration not stated),-22.0,28.1*,nt,29.8*,nt
O=C(N/N=C/c1ccc(O)cc1)c1ccc(COc2cc(Cl)ccc2Cl)o1,-23.1,33.2*,10.5,32.7*,23.6*
CCOc1cc(/C=N/NC(=O)C(N)=O)cc(Br)c1O,0.1,0.1,0.4,-0.5,0.4
C#CCOCCOCCOCCNc1nc(N2CCN(C(=O)CCCCCCCCCCNC(=O)[C@H](CCCCN)n3cc(C)nn3)CC2)nc(N2CCN(C(=O)CCCCCCCCCCNC(=O)[C@@H]([C@H](C)CC)n3cc(CCCCCN)nn3)CC2)n1,-12.9,38.2*,nt,3.5,nt
Cc1cc(=O)[nH]c2ccc(S(=O)(=O)NC3CCCCC3)cc12,-6.8,-0.2,nt,1.3,nt
Cc1cccc(CC2CC(=O)N(c3ccc(C)cc3Br)C2=O)c1 (configuration not stated),-10.0,1.6,nt,-0.4,nt
CCC(C)(C(=O)NC1CCCCC1)N(C(=O)Cc1cccs1)c1ccccc1 (configuration not stated),-12.2,18.4,-1.1,22.9*,-1.3
O=C(O)c1ccccc1-c1c2cc(I)c(=O)c(I)c-2oc2c(I)c(O)c(I)cc12,-12.1,204.7*,nt,232.3*,nt
CCN(CC)c1ccc(/C=C2/C(=O)c3ccc(C(=O)O)cc3C2=O)cc1,-12.3,70.2*,19.1*,135.4*,34.5*
Cc1n[nH]c(C)c1N1C(=O)c2cccc3c(N4CCCCCC4)ccc(c23)C1=O,-24.1,150.5*,86.0*,146.1*,125.4*
CC1(C)CCN2CCC(C)(C)c3c(O)ccc1c32,-11.3,28.2*,nt,24.7*,nt
O=C1c2cccc3c(O)ccc(c23)C(=O)N1Cc1ccco1,nt,nt,37.7*,nt,79.2*
CCOc1ccc(S(=O)(=O)N2CCN(CN3C(=O)CC4(CCCC4)C3=O)CC2)cc1,-3.3,0.8,nt,1.3,nt
CN1/C(=C\C=C2/C(=O)Oc3ccccc3C2=O)C(C)(C)c2ccccc21,-12.5,261.4*,129.7*,366.8*,153.8*
COc1ccccc1C(=O)NC(=S)NNC(=O)c1sc2ccccc2c1Cl,-9.7,25.2*,1.2,46.2*,3.0
Cc1ccc(S(=O)(=O)Nc2cccc(C(=O)NC3CCN(Cc4ccccc4)CC3)c2)cc1F,-17.6,2.0,nt,1.9,nt
CC(=O)Nc1sc2c(c1-c1nc3ccccc3s1)CCN(C(C)C)C2,-2.7,1.1,8.6,0.5,24.0*
CC(C)N(Cc1nc(-c2ccccc2)no1)S(=O)(=O)c1ccccc1,-3.7,0.8,25.2*,-2.1,-1.1
COc1ccc(CSc2nc(O)cc(=O)n2CC(C)C)cc1F,4.8,0.9,nt,0.9,nt
O=C(/C=C/c1cccs1)NC(=S)NNC(=O)c1ccccc1O,-12.2,14.2,14.5*,17.8,20.9*
C[C@H](CO)N1C[C@H](C)[C@@H](CN(C)Cc2ccc(Cl)c(Cl)c2)Oc2c(NS(=O)(=O)c3cccs3)cccc2C1=O,-8.7,1.6,nt,9.4,nt
SMILES,OXTR potentiator,V1R ag counter,TRPML3 ag,OXTR agonist,TRPN1 ag
CC1=CC2=NC(=O)/C(=C/c3coc4ccc(Cl)cc4c3=O)C(=N)N2O1,-19.1,33.5*,16.4*,55.4*,53.0*
O=C1S/C(=C/c2ccccc2F)C(=O)N1CCN=C1NS(=O)(=O)c2ccccc21,-8.0,6.8,1.0,9.0,1.3
CN1/C(=C\C=C2/SC(=S)NC2=O)C(C)(C)c2ccccc21,-18.2,100.0*,19.4*,123.0*,32.8*
Cc1nn2c(N)c(-c3ccccc3)cnc2c1-c1ccccc1,-19.0,0.6,nt,1.5,nt
Cc1cccn2cc(CNC(=O)C3CCCCC3)nc12,-1.0,-0.3,1.1,0.1,-0.1
Cn1c2ccccc2c(=O)c2c(=O)n(C3CCCCC3)c(-c3ccco3)nc21,-3.3,28.6*,0.5,16.5,2.6
C=CCn1c(SCC(=O)N2CCCC2=O)nc2sc(CC)cc2c1=O,-11.7,40.0*,nt,38.2*,nt
Cc1cccc(C(=O)NNC(=S)NC(=O)c2ccccc2)c1,-21.9,107.7*,nt,82.9*,nt
CCN(CC(=O)Nc1cc(Cl)ccc1C)C(=O)c1oc2ccc(OC)cc2c1C,-2.8,-0.9,nt,-2.4,nt
N#Cc1cn(-c2ccccc2)nc1-c1ccc2c(c1)OCCO2,-1.6,0.3,0.4,-1.2,-1.5
Nn1c(-c2ccc(O)cc2)nnc1-c1ccc(O)cc1,1.1,0.8,0.8,0.7,2.0
Cc1csc(NC(=O)CSc2nc(=O)n(CCN(C)C)c3c2CCCC3)n1,-3.8,-0.6,nt,0.2,nt
CN1CCN(NC(=O)CN2C(=O)S/C(=C\c3c(Cl)cccc3Cl)C2=O)CC1,-9.1,-0.5,0.6,0.8,0.7
NS(=O)(=O)c1ccc(-c2ccc(/C=N/Nc3ccc(C(=O)O)cc3)o2)cc1,-4.8,-0.1,0.1,0.9,3.1
CCOC(=O)c1c(C)[nH]c(C)c1C(=O)CN1C(=O)NC2(CCCCCC2)C1=O,3.0,-0.9,nt,-1.7,nt
Cc1c(-c2ccc(O)cc2)nc2nc(-c3ccccc3)c(-c3ccccc3)nn12,-12.9,279.5*,-0.7,144.3*,-0.3
CC[C@H](C)[C@H](NC(=O)CNC(=O)COc1cc2c(c3oc(=O)cc(C)c13)CCC(C)(C)O2)C(=O)O,-8.0,0.6,nt,0.6,nt
COc1ccc(C2CC(c3cccs3)=NN2c2ccc(C=O)cc2)cc1 (configuration not stated),-9.5,27.6*,17.4*,24.5*,29.3*
Nc1c(C(=O)c2ccc(Cl)cc2)sc2nsc(SCCN3CCOCC3)c12,-7.8,5.1,10.9,4.6,23.1*
CC(=O)Nc1ccc(S(=O)(=O)NCc2cc(=O)n(C)c(=O)n2C)cc1,-4.6,-0.8,nt,-0.1,nt
COC(=O)c1ccccc1-c1c2ccc(=N)cc-2oc2cc(N)ccc12,-12.2,+,nt,+,nt
Cc1cc(=O)[nH]c(SCC(=O)Nc2ccccc2C)n1,-2.6,1.1,1.4,0.9,19.5*
CCCCCCCCCCCCCCCC[n+]1cccc(C(=O)N(CC)CC)c1,-18.6,23.5*,0.5,37.4*,3.1
CCCC(=O)NC(=S)Nc1ccc(S(=O)(=O)Nc2ccc(OCC)cc2)cc1,-12.4,12.6,4.5,16.9,9.6
CC(=O)Nc1ccc(N2C(=O)c3cccc4c(O)ccc(c34)C2=O)cc1,-27.2,173.7*,nt,172.4*,nt

# Compound activity deposited in PubChem BioAssay by The Scripps Research Institute Molecular Screening Center.
